Reference: BindingDB's records for doi:10.1016/j.ejmech.2013.12.052 (Jaypee University of Information Technology, 2014)
pIC50: −log10 of the molar value.

Biological target: T1, Inhibitor of nuclear factor kappa-B kinase subunit beta (Homo sapiens, UniProt O14920)
T1 sequence (O14920 whole entry): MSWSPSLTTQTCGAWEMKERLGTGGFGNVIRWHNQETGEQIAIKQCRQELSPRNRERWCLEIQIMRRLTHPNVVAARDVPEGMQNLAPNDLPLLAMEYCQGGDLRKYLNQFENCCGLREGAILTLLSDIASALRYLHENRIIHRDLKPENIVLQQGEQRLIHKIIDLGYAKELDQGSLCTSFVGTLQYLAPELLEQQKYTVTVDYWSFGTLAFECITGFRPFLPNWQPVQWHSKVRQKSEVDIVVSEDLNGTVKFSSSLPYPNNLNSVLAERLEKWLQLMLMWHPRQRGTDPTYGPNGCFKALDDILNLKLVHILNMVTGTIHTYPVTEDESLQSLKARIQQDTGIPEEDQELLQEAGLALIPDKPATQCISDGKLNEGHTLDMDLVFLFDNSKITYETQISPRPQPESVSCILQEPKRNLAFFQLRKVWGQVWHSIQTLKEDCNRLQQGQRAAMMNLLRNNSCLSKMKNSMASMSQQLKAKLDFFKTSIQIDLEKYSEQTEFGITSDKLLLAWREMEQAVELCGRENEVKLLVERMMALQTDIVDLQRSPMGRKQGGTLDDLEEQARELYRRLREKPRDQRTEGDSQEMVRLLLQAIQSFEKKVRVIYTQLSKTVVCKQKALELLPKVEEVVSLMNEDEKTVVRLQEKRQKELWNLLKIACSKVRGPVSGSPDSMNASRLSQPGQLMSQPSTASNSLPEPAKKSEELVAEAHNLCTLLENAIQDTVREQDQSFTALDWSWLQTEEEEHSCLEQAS
Assay: Inhibition of FLAG-tagged human recombinant IKKbeta phosphorylation expressed in baculovirus infected insect Sf9 cells after 1 hr by luminescence assay
How it was run: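 Reaction run 1 h at room temperature in 25 mmol/l HEPES pH 7.5, 10 mmol/l Mg acetate, DTT, 0.01% BSA and 0.01% Tween20, with 500 nmol ATP and GST-IκBα substrate. Kinase-Glo added, 10 min, luminescence from remaining ATP measured.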

| SMILES | pIC50 |
| --- | --- |
| CC(C)=CC(=O)O[C@@H]1CC(C)(C)C[C@H]2C3=CC[C@@H]4[C@@]5(C)CC[C@H](OC(=O)/C=C/c6ccccc6)C(C)(C)[C@@H]5CC[C@@]4(C)[C@]3(C)CC[C@@]12C(=O)O | 6.03 |
| C/C=C(\C)C(=O)O[C@@H]1CC(C)(C)C[C@H]2C3=CC[C@@H]4[C@@]5(C)CC[C@H](OC(=O)/C=C/c6ccccc6)C(C)(C)[C@@H]5CC[C@@]4(C)[C@]3(C)CC[C@@]12C(=O)O | 5.92 |
| C/C=C(\C)C(=O)O[C@@H]1CC(C)(C)C[C@H]2C3=CC[C@@H]4[C@@]5(C)CC[C@H](O)C(C)(C)[C@@H]5CC[C@@]4(C)[C@]3(C)CC[C@@]12C(=O)O | 5.58 |
